This note sets out measurements from publication PMC3697071 (Natural product communications, 2010).

For one data set, the system named is Candida krusei ATCC 6258. The data set can be described thus: Antimicrobial assay. The class given is cell-based. Conditions: first value of IC50/MIC.
For data set [1], the system named is Cryptococcus neoformans ATCC 90113. In words: Antimicrobial assay. The class given is cell-based.
Data set [2] concerns Staphylococcus aureus ATCC 29213. In words: Antimicrobial assay. The class given is cell-based. In short, it runs like this: (§1)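 Modified CLSI broth susceptibility method. Ciprofloxacin drug control in each assay. […] MIC is the lowest test concentration allowing no detectable growth.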
For data set [3], the system named is monkey kidney fibroblasts (VERO). The data set can be described thus: Cytotoxicity assay. The class given is cell-based. Conditions: VERO cells; max dose […] for pure compounds.
Data set [4] has as its system methicillin-resistant S. aureus ATCC 43300 (MRS). The data set can be described thus: Antimicrobial assay. Type of data set: cell-based, Staphylococcus aureus. Conditions: methicillin-resistant S. aureus. In short, it runs like this: as §1
Data set [5] has as its system Leishmania donovani promastigotes. The data set can be described thus: Antileishmanial assay. The class given is cell-based. Conditions: promastigotes, 72 h.
For data set [6], the system named is P. falciparum D6 (chloroquine-sensitive, Sierra Leone). The data set can be described thus: Antimalarial/parasite LDH assay, D6 clone. The class given is cell-based, Plasmodium falciparum. Conditions: chloroquine-sensitive clone D6.
For data set [7], the system named is Candida albicans ATCC 90028. In words: Antimicrobial assay. The class given is cell-based. Conditions: first value of IC50/MIC.
The next data set concerns Plasmodium falciparum. In words: Antimalarial/parasite LDH assay, strains not distinguished in text. Type of data set: cell-based. Conditions: result in words. The procedure, abridged:
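Colorimetric assay of parasite lactate dehydrogenase (pLDH) activity in P. falciparum cultures, run in 96-well format on two strains: Sierra Leone D6 (chloroquine-sensitive) and Indochina W2 (chloroquine-resistant). DMSO served as vehicle control, with artemisinin and chloroquine as drug controls.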

Data set [8] relates to P. falciparum W2 (chloroquine-resistant, Indochina). In words: Antimalarial/parasite LDH assay, W2 clone. The class given is cell-based, Plasmodium falciparum. Conditions: chloroquine-resistant clone W2.
In data set [9] the test system is Mycobacterium intracellulare ATCC 23068. In words: Antimicrobial assay. Type of data set: cell-based. Conditions: first value of IC50/MIC. The procedure, abridged:
as §1

The test system of data set [10] is Aspergillus fumigatus ATCC 90906. In words: Antimicrobial assay. Type of data set: cell-based.
For data set [11], the system named is Escherichia coli ATCC 35218. In words: Antimicrobial assay. Conditions: first value of IC50/MIC. Type of data set: cell-based. The procedure, abridged: as §1
Data set [12] has as its system Candida glabrata ATCC 90030. In words: Antimicrobial assay. The class given is cell-based. Conditions: first value of IC50/MIC.
Data set [13] concerns Pseudomonas aeruginosa ATCC 27853. In words: Antimicrobial assay. The class given is cell-based. Conditions: first value of IC50/MIC. The procedure, abridged:
as §1

Regarding `CC(C)c1cc2c(c(O)c1O)[C@@]1(C)CCCC(C)(C)C1=C(O)C2=O` [Compound 7, 6-hydroxysalvinolone], in the data set on Candida krusei ATCC 6258, the “C. krusei IC50” value is recorded as “−/− (- =Not Active)”. Moreover, in data set [1] (first value of IC50/MIC), the “C. neoformans IC50” value amounted to 0.96 µg/mL. The “C. neoformans MIC” value in data set [1] (second value of IC50/MIC) was 2.5 µg/mL. The “S. aureus IC50” value in data set [2] (first value of IC50/MIC) came to 1.75 µg/mL. Further, the “S. aureus MIC” value in data set [2] (second value of IC50/MIC) was determined as 5 µg/mL. Also, the “VERO TC50” value in data set [3] came to 4.5 µg/mL. Besides, the “MRS IC50” value in data set [4] (first value of IC50/MIC) was 1.56 µg/mL. In data set [4] (second value of IC50/MIC), the “MRS MIC” value was found to be 2.5 µg/mL. For the same compound, in data set [5], the “L. donovani IC50” value amounted to 3.2 µg/mL and the “L. donovani IC90” value stood at 6.5 µg/mL. In addition, the “P. falciparum D6 IC50” value in [6] worked out at 1.8 µg/mL. For the same compound, in data set [7], the “C. albicans IC50” value was “−/− (- =Not Active)”. Moreover, the “antimalarial activity against Plasmodium falciparum” value in the data set on Plasmodium falciparum is “weak antimalarial activity”. The “P. falciparum W2 IC50” value in data set [8] worked out at 2.5 µg/mL. The “M. intracellulare IC50” value in data set [9] is on record as “−/− (=Not Active)”. Besides, the “A. fumigatus IC50” value in data set [10] (first value of IC50/MIC) came to 11.2 µg/mL. In data set [10] (second value of IC50/MIC), the “A. fumigatus MIC” value was “−”. For the same compound, the “E. coli IC50” value in data set [11] is “−/− (=Not Active)”. Besides, the “C. glabrata IC50” value in data set [12] is listed as “−/− (- =Not Active)”. In addition, the “P. aureginosa IC50” value in data set [13] is listed as “−/− (=Not Active)”.
